From PubChem BioAssay
An excerpt weighted towards active compounds, which were near 2.7% of everything screened.
OX1R antag-1: antagonists of human orexin 1 receptor (OX1R). Orexin/Hypocretin receptor type 1 (Homo sapiens), O43613. OX1R-expressing cells, FRET antagonist read-out. inhibition, % at 6.6 µM. 330,000 compounds, 1.8% hits. AID 485270, 2010; in the data active = inhibition mostly above about 38%, no sharp cut-off; inactive = mostly below about 40%;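 note: 0% = agonist challenge alone and 100% = reference antagonist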
OXTR potentiate: human OXTR potentiators, primary screen, fluorescence, CHO-OTR cells, Fluo-8 calcium; Oxytocin receptor (Homo sapiens), P30559; Fluo-8 calcium fluorescence, potentiator mode; 0% = oxytocin EC15, 100% = EC100; activation, % at 3 µM; 320,000 compounds, 0.061% hits;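 active = activation above that plate's cutoff, the mean activation of tested compounds plus 3 SD, cut at about 6.6% in these data, passing the limit was not always enough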;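 note: 100% uses oxytocin at 75 nM as the full agonist control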
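Assay system: CHO-OTR cells, human receptor / Also added: oxytocin at about EC15, sub-maximal agonist stimulus / Dosing: single dose, 3.0 µM nominal final compound concentration / Incubation: 6 min pre-incubation, 100 s read / Technique: Fluo-8 calcium dye fluorescence / Read-out: % activation vs EC15 and EC100 oxytocin / Benchmarks: EC15 oxytocin low, 75 nM oxytocin high / Replicates: singlicate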
CHO parental Ca: ATP-evoked calcium signal inhibitors, parental CHO, primary screen, counter-screen for OX1R antagonist project, cell-based, fluorescence, Fluo-8 calcium dye; inhibition, % at 5.6 µM; 330,000 compounds, 0.63% hits; AID 463079, 2010; parental CHO-K1, ATP-induced calcium, Fluo-8 fluorescence;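 active = inhibition above that plate's mean sample inhibition plus 3 SD, cut at about 26% in these data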;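 note: 0% = ATP-challenged DMSO wells and 100% = DMSO wells without ATP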
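Test system: untransfected parental CHO cell line. Compound: one dose, 5.6 µM nominal. Detection: intracellular calcium via Fluo-8 no-wash fluorescent dye. Measure: % inhibition. Benchmarks: ATP-challenged DMSO wells low, unchallenged DMSO wells high.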
OX1R antag-2: OX1R (HCRTR1) antagonists, primary screen, fluorescence, CHO/OX1R cells, Fluo-8 calcium, orexin A. Orexin/Hypocretin receptor type 1 (Homo sapiens), O43613. Fluo-8 calcium fluorescence. inhibition, % at 5 µM. 330,000 compounds, 0.43% hits;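 active = inhibition above its plate's threshold, mean inhibition of all tested compounds on the plate plus 3 SD, cut at about 37% in these data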;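 note: 0% = orexin A challenge wells and 100% = SB-334867-A antagonist wells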
V1R ag counter: agonists of human V1a receptor, primary screen, counter-screen for OXTR agonist project, fluorescence, CHO-V1R cells. Vasopressin V1a receptor (Homo sapiens), P37288. Fluo-8 calcium fluorescence, agonist mode; 0% DMSO, 100% 3 nM vasopressin. activation, % at 3 µM. 320,000 compounds, 0.25% hits;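 active = activation above the mean activation of all tested compounds plus 3 SD, per screening run, cut at about 20% in these data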;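 note: signal is peak over basal fluorescence ratio across a 100 second FLIPR read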
Target sequence (P37288 whole entry, looked up): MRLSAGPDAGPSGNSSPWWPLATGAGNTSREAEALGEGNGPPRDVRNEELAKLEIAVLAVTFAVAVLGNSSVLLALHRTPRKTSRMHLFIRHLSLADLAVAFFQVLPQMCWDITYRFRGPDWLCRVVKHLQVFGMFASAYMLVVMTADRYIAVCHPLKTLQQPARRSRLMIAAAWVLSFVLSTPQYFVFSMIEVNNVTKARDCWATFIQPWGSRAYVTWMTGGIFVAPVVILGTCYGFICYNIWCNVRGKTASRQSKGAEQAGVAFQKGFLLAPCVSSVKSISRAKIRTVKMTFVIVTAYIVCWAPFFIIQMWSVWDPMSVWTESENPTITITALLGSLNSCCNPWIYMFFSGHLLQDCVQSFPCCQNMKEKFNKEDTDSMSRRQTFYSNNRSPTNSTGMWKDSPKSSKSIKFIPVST
OXTR ag: human OXTR agonists, primary screen, fluorescence, CHO-OTR cells, Fluo-8 calcium; 320,000 compounds, 0.32% hits; Fluo-8 calcium fluorescence; normalized: DMSO 0%, oxytocin 100%; AID 2435, 2010; Oxytocin receptor (Homo sapiens), P30559; activation, % at 3 µM;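 active = activation above the mean of all tested compounds plus 3 SD, cutoff set per screening run, cut at about 20% in these data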;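 note: peak over basal fluorescence ratio from a 100 s FLIPR kinetic read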
The depositor's hits bear a star; . = not tested or not shown.

SMILES	OX1R antag-1	OXTR potentiate	CHO parental Ca	OX1R antag-2	V1R ag counter	OXTR ag
COc1ccc(CN2CC(=O)N(c3ccccc3OC)C2=S)cc1OC	17	-18	-18	5	5	1
CCOC(=O)Cc1csc(SC(C)C(=O)NC2CCCCC2C)n1 (stereo unspecified)	1	2	-28	-21	-1	-2
CC(Sc1nnc(C(C)Oc2ccccc2F)o1)C(=O)NCc1ccc2c(c1)OCO2 (stereo unspecified)	11	-4	-19	-4	0	-2
O=[N+]([O-])c1ccc(Sc2ncccn2)c([N+](=O)[O-])c1	67*	-8	-3	-8	-2	-1
O=C(Nc1ccc(N2CCCC(O)C2)cc1)c1snc2c(=O)[nH]cnc12 (stereo unspecified)	40*	3	0	-5	1	-1
CCCCC/C=C\C/C=C\C/C=C\C/C=C\CCCC(=O)O	9	9.6*	-6	-4	-1	-1
O=C(Nc1ccc2c(c1)OCCO2)C1CCCN(S(=O)(=O)c2cccc3nsnc23)C1 (stereo unspecified)	11	0	-9	-20	2	0
COc1ccc(CCNC(=O)CCc2ccc(S(=O)(=O)NC(C)C)cc2)cc1OC	0	3	-14	-20	-1	-1
Cc1cc(/C=C2\C(=N)N3C(SCc4ccccc4)=NSC3=NC2=O)c(C)n1Cc1ccccc1	6	-7	-2	-5	0	0
CC(C)(C)OC(=O)NCCCCCNC(=O)c1ncn(Cc2ccccc2)c1C(=O)NCCCCCNC(=O)OC(C)(C)C	3	-7	-10	32	5	5
COC(=O)c1ccccc1S(=O)(=O)N(Cc1ccco1)Cc1cc2cc(OC)ccc2[nH]c1=O	41*	-7	-38	4	2	3
COc1cccc(NC(=O)C2CCCN(S(=O)(=O)c3cccc4cccnc34)C2)c1 (stereo unspecified)	55*	2	-8	15	0	-1
CCN1C(=O)[C@H]2[C@H]3CN=C(SCC(=O)c4ccccc4)N3[C@@](C)(C(=O)OC)[C@H]2C1=O	5	.	-7	-1	.	.
O=C1c2ccccc2-c2cccnc21	47*	-4	-4	-20	0	0
CCCCCCCCC[n+]1cccc2c3ccccc3ccc21	76	-11	86*	94*	2	3
Cc1cc(C)nc(NC(=O)CSc2nc3cc(Cl)ccc3s2)n1	3	-7	-5	-6	-1	-1
Cc1ccnn1-c1ccc(C(=O)NCc2ccccc2CN2CCOCC2)cc1	9	6	-13	-37	0	1
O=C(NCc1ccccc1)C(Cc1ccccc1)NS(=O)(=O)c1cccc2nsnc12 (stereo unspecified)	24	-6	-17	-10	0	0
O=C(NNC(=O)c1ccccc1F)c1ccc(S(=O)(=O)N2CCCCC2)cc1	2	-1	-17	-14	1	1
CC1CCc2c(sc3ncnc(SC(C)C(=O)NCC4CCCO4)c23)C1 (stereo unspecified)	19	-7	-28	-38	-2	-2
COCCCN1CCN(C2Cc3ccccc3Sc3ccc(Cl)cc32)CC1 (stereo unspecified)	5	-2	-15	2	5	6
CC1=NNC(=O)/C1=C\c1cn(-c2ccccc2)nc1-c1cccs1	28	-15	63*	73*	2	4
CC(=O)Nc1ccccc1Nc1cc(C#N)c(C#N)cc1[N+](=O)[O-]	58*	-1	1	-17	3	1
CCOC(=O)C1CCCN(C(=O)/C(=C/c2ccco2)NC(=O)c2ccccc2)C1 (stereo unspecified)	12	-7	-13	-23	2	0
O=C(CSc1nc2ccccc2o1)c1ccccc1	13	-4	-17	-22	-1	-1
SMILES	OX1R antag-1	OXTR potentiate	CHO parental Ca	OX1R antag-2	V1R ag counter	OXTR ag
Cc1onc(-c2ccccc2Cl)c1C(=O)c1ccccc1	13	-8	-14	-12	0	-3
Cc1nc(N/N=C/c2ccc(Br)cc2)cc(N2CCOCC2)n1	18	-3	-4	-33	-2	-2
CCOCCCNC(=O)CN1C(=O)/C(=C/c2ccccc2C)Sc2ccccc21	12	-16	-12	-5	1	-2
CCCCCCn1c(=O)[nH]c2nc3cc(N)ccc3nc2c1=O	18	-12	51*	75*	74*	96*
Nc1cc([N+](=O)[O-])cc2oc(-c3ccccc3)cc12	0	-17	28	12	4	6
COc1ccc(C(=O)Oc2cc(N)n(S(=O)(=O)c3ccc(C)cc3)n2)cc1	28	-4	-20	-17	-1	2
O=C(NCCN1CCOCC1)c1ccc(NS(=O)(=O)c2cccc([N+](=O)[O-])c2)cc1	52*	-4	-9	-8	0	1
Cc1nc2n(n1)C(O)c1cc([N+](=O)[O-])ccc1S2 (stereo unspecified)	93*	-9	1	-8	1	0
Cc1ccc(S(=O)(=O)N2[C@@H](c3ccc(Cl)cc3)C(C(=O)O)=CC[C@H]2c2ccc(Cl)cc2)cc1	58*	-16	2	12	0	-1
Cc1noc(C)c1C(=O)OCC(=O)c1ccc[nH]1	12	-6	-2	-16	0	0
Cn1c(CSc2nc3ccccc3s2)nc2ccccc21	41*	-6	-15	-13	-1	-2
CCOc1ccc(NC(=O)Cn2sc3nc(C)cc(C)c3c2=O)cc1	5	-10	46*	52*	5	4
Cc1cc(C(=O)OCC(=O)N2CCC(c3ccccc3)=N2)ccc1[N+](=O)[O-]	8	-8	-10	-10	0	-1
CC1CCN(C(=O)COc2ccc3ccccc3c2Br)CC1	21	-9	-15	-42	-1	-1
COc1ccc(S(=O)(=O)n2nc(-c3cc(OC)c(OC)c(OC)c3)cc2N)cc1OC	16	-5	-20	-37	-1	0
CC(C)OC(=O)CSc1nnc(CNc2ccc(Cl)cc2)n1Cc1ccccc1	50	-22	55*	53*	12	14
Cc1c(NC(=O)c2cc(S(=O)(=O)N3CCCCC3)ccc2Cl)c(=O)n(-c2ccccc2)n1C	8	-1	-21	-31	0	-1
